Active and inactive are the calls of the source. The calls are words filed in the database; no cut-off is given here.
What was measured:
Plasmodium falciparum [1] = assay: Antimalarial activity against Plasmodium falciparum K1 by automated image mining based cytological profiling assay; assay type: functional, organism-based
In short: (§1)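 Parasite cultures in 384-well format, read by automated imaging. Infected erythrocytes detected by DAPI nuclear staining against WGA-AlexaFluor 488 host-cell stain, and viability by Mitotracker Red CMXRos. Total culture parasitaemia quantified. EC50 given as mean±SD of two independent experiments, each in duplicate.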

Plasmodium falciparum [2] = assay: Antimalarial activity against tightly synchronized Plasmodium falciparum K1 assessed as parasite stage accumulation index at schizonts stages at 10 uM treated at 18 hrs post-invasion for continuous duration of 36 hrs by automated image mining based cytological profiling assay; assay type: functional
In short: (§2)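 Tightly synchronized cultures exposed to 10 µM final from 6 hpi (early ring), 18 hpi (late ring) or 30 hpi (mid-trophozoite) for a continuous 36 h. Erythrocytes stained with WGA-AlexaFluor 488, parasite nuclei with DAPI, functional mitochondria with Mitotracker Red CMXRos. Stages (early rings, late rings, trophozoites, schizonts) classified by nuclear spot number and size. Viable parasitaemia and stage accumulation index obtained by automated image analysis.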

Plasmodium falciparum [3] = assay: Antimalarial activity against tightly synchronized Plasmodium falciparum K1 assessed as parasite stage accumulation index at trophozoites stages at 10 uM treated at 30 hrs post-invasion for continuous duration of 36 hrs by automated image mining based cytological profiling assay; assay type: functional; in short: as §2
Plasmodium falciparum [4] = assay: Antimalarial activity against tightly synchronized Plasmodium falciparum K1 assessed as parasite stage accumulation index at schizonts stages at 10 uM treated at 30 hrs post-invasion for continuous duration of 36 hrs by automated image mining based cytological profiling assay; assay type: functional; in short: as §2
Plasmodium falciparum [5] = assay: Antimalarial activity against Plasmodium falciparum W2 by automated image mining based cytological profiling assay; assay type: functional, organism-based; in short: as §1
Plasmodium falciparum [6] = assay: Antimalarial activity against Plasmodium falciparum HB3 by automated image mining based cytological profiling assay; assay type: functional; in short: as §1
Plasmodium falciparum [7] = assay: Antimalarial activity against Plasmodium falciparum K1 assessed as reduction in parasite stage accumulation index at 10 uM treated at 42 hrs post-invasion for 24 hrs by automated image mining based cytological profiling assay; assay type: functional, organism-based
In short: (§3)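 Tightly synchronized cultures exposed from the 42 hpi mid-schizont point for 24 h to 10 µM final. Host cells stained with wheat germ agglutinin-AlexaFluor 488, parasite nuclei with DAPI and live-parasite mitochondria with Mitotracker Red CMXRos. Infected and viable parasitaemia and stage proportions quantified by automated image mining. Stage accumulation indices and parasitaemia reduction index derived.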

Plasmodium falciparum [8] = assay: Antimalarial activity against Plasmodium falciparum HB3 assessed as reduction in parasite stage accumulation index at 10 uM treated at 42 hrs post-invasion for 24 hrs by automated image mining based cytological profiling assay; assay type: functional; in short: as §3
Plasmodium falciparum [9] = assay: Antimalarial activity against Plasmodium falciparum W2 assessed as reduction in parasite stage accumulation index at 10 uM treated at 42 hrs post-invasion for 24 hrs by automated image mining based cytological profiling assay; assay type: functional, organism-based; in short: as §3
Plasmodium falciparum [10] = assay: Antimalarial activity against Plasmodium falciparum K1 assessed as increase in schizonts parasite stage accumulation index at 10 uM treated at 42 hrs post-invasion for 24 hrs by automated image mining based cytological profiling assay; assay type: functional, organism-based; in short: as §3
Plasmodium falciparum [11] = assay: Antimalarial activity against Plasmodium falciparum HB3 assessed as increase in schizonts parasite stage accumulation index at 10 uM treated at 42 hrs post-invasion for 24 hrs by automated image mining based cytological profiling assay; assay type: functional; in short: as §3
Plasmodium falciparum [12] = assay: Antimalarial activity against Plasmodium falciparum W2 assessed as increase in schizonts parasite stage accumulation index at 10 uM treated at 42 hrs post-invasion for 24 hrs by automated image mining based cytological profiling assay; assay type: functional, organism-based; in short: as §3
Plasmodium falciparum [13] = assay: Antimalarial activity against tightly synchronized Plasmodium falciparum HB3 assessed as parasite stage accumulation index at late ring stages at 10 uM treated at 6 hrs post-invasion for continuous duration of 36 hrs by automated image mining based cytological profiling assay; assay type: functional; in short: as §2
Plasmodium falciparum [14] = assay: Antimalarial activity against tightly synchronized Plasmodium falciparum HB3 assessed as parasite stage accumulation index at trophozoites stages at 10 uM treated at 6 hrs post-invasion for continuous duration of 36 hrs by automated image mining based cytological profiling assay; assay type: functional; in short: as §2
Plasmodium falciparum [15] = assay: Antimalarial activity against tightly synchronized Plasmodium falciparum HB3 assessed as parasite stage accumulation index at schizonts stages at 10 uM treated at 6 hrs post-invasion for continuous duration of 36 hrs by automated image mining based cytological profiling assay; assay type: functional; in short: as §2
Plasmodium falciparum [16] = assay: Antimalarial activity against tightly synchronized Plasmodium falciparum HB3 assessed as parasite stage accumulation index at late ring stages at 10 uM treated at 18 hrs post-invasion for continuous duration of 36 hrs by automated image mining based cytological profiling assay; assay type: functional; in short: as §2
Plasmodium falciparum [17] = assay: Antimalarial activity against tightly synchronized Plasmodium falciparum HB3 assessed as parasite stage accumulation index at trophozoites stages at 10 uM treated at 18 hrs post-invasion for continuous duration of 36 hrs by automated image mining based cytological profiling assay; assay type: functional; in short: as §2
Plasmodium falciparum [18] = assay: Antimalarial activity against tightly synchronized Plasmodium falciparum HB3 assessed as parasite stage accumulation index at schizonts stages at 10 uM treated at 18 hrs post-invasion for continuous duration of 36 hrs by automated image mining based cytological profiling assay; assay type: functional; in short: as §2
Plasmodium falciparum [19] = assay: Antimalarial activity against tightly synchronized Plasmodium falciparum W2 assessed as parasite stage accumulation index at early ring stages at 10 uM treated at 6 hrs post-invasion for continuous duration of 36 hrs by automated image mining based cytological profiling assay; assay type: functional; in short: as §2
Plasmodium falciparum [20] = assay: Antimalarial activity against tightly synchronized Plasmodium falciparum W2 assessed as parasite stage accumulation index at trophozoites stages at 10 uM treated at 6 hrs post-invasion for continuous duration of 36 hrs by automated image mining based cytological profiling assay; assay type: functional
Plasmodium falciparum [21] = assay: Antimalarial activity against tightly synchronized Plasmodium falciparum W2 assessed as parasite stage accumulation index at schizonts stages at 10 uM treated at 6 hrs post-invasion for continuous duration of 36 hrs by automated image mining based cytological profiling assay; assay type: functional; in short: as §2
Plasmodium falciparum [22] = assay: Antimalarial activity against tightly synchronized Plasmodium falciparum W2 assessed as parasite stage accumulation index at late ring stages at 10 uM treated at 18 hrs post-invasion for continuous duration of 36 hrs by automated image mining based cytological profiling assay; assay type: functional; in short: as §2
Plasmodium falciparum [23] = assay: Antimalarial activity against tightly synchronized Plasmodium falciparum W2 assessed as parasite stage accumulation index at trophozoites stages at 10 uM treated at 18 hrs post-invasion for continuous duration of 36 hrs by automated image mining based cytological profiling assay; assay type: functional
Plasmodium falciparum [24] = assay: Antimalarial activity against tightly synchronized Plasmodium falciparum W2 assessed as parasite stage accumulation index at trophozoites stages at 10 uM treated at 30 hrs post-invasion for continuous duration of 36 hrs by automated image mining based cytological profiling assay; assay type: functional; in short: as §2
Plasmodium falciparum [25] = assay: Antimalarial activity against tightly synchronized Plasmodium falciparum W2 assessed as parasite stage accumulation index at schizonts stages at 10 uM treated at 30 hrs post-invasion for continuous duration of 36 hrs by automated image mining based cytological profiling assay; assay type: functional
Plasmodium falciparum [26] = assay: Antimalarial activity against tightly synchronized Plasmodium falciparum K1 assessed as parasite stage accumulation index at early ring stages at 10 uM treated at 6 hrs post-invasion for continuous duration of 36 hrs by automated image mining based cytological profiling assay; assay type: functional; in short: as §2
Plasmodium falciparum [27] = assay: Antimalarial activity against tightly synchronized Plasmodium falciparum K1 assessed as parasite stage accumulation index at trophozoites stages at 10 uM treated at 6 hrs post-invasion for continuous duration of 36 hrs by automated image mining based cytological profiling assay; assay type: functional
Plasmodium falciparum [28] = assay: Antimalarial activity against tightly synchronized Plasmodium falciparum K1 assessed as parasite stage accumulation index at schizonts stages at 10 uM treated at 6 hrs post-invasion for continuous duration of 36 hrs by automated image mining based cytological profiling assay; assay type: functional; in short: as §2
Plasmodium falciparum [29] = assay: Antimalarial activity against tightly synchronized Plasmodium falciparum K1 assessed as parasite stage accumulation index at late ring stages at 10 uM treated at 18 hrs post-invasion for continuous duration of 36 hrs by automated image mining based cytological profiling assay; assay type: functional; in short: as §2
Plasmodium falciparum [30] = assay: Antimalarial activity against tightly synchronized Plasmodium falciparum K1 assessed as parasite stage accumulation index at trophozoites stages at 10 uM treated at 18 hrs post-invasion for continuous duration of 36 hrs by automated image mining based cytological profiling assay; assay type: functional; in short: as §2

Question: Which EC50 (Plasmodium falciparum [1]) does the source give for COc1ccc(CO[C@@H]([C@H](OCc2ccc(OC)cc2)c2cnc(N(C)C)nc2)[C@@H](COC(c2ccccc2)(c2ccccc2)c2ccccc2)OS(C)(=O)=O)cc1 here?
Answer: 198 nM

Question: For COc1ccc(CO[C@H]([C@H](O)COC(c2ccccc2)(c2ccccc2)c2ccccc2)[C@H](OCc2ccc(OC)cc2)c2cnn(C)c2)cc1, which EC50 (Plasmodium falciparum [1]) is on record?
Answer: 478 nM

Question: With COc1ccc(CO[C@@H]([C@H](COS(C)(=O)=O)N=[N+]=[N-])[C@H](OCc2ccc(OC)cc2)c2cnc(N(C)C)nc2)cc1 as the compound, how does the EC50 (Plasmodium falciparum [1]) read?
Answer: 6660 nM

Question: How did the Activity (Plasmodium falciparum [2]) turn out when C[C@@H]1CC[C@H]2[C@@H](C)C(=O)O[C@@H]3O[C@@]4(C)CC[C@@H]1[C@]32OO4 [ARTEMISININ] was run?
Answer: 0.26

Question: What about the Activity (Plasmodium falciparum [3]) of the same compound?
Answer: 1.09

Question: What about the Activity (Plasmodium falciparum [4]) of the same compound?
Answer: 0.31

Question: And the EC50 (Plasmodium falciparum [1])?
Answer: 3 nM

Question: And the EC50 (Plasmodium falciparum [5])?
Answer: 11 nM

Question: What about the EC50 (Plasmodium falciparum [6]) of the same compound?
Answer: 18 nM

Question: What about the inhibition (Plasmodium falciparum [7]) of the same compound?
Answer: Active

Question: What about the inhibition (Plasmodium falciparum [8]) of the same compound?
Answer: Active

Question: And the inhibition (Plasmodium falciparum [9])?
Answer: Active

Question: And the inhibition (Plasmodium falciparum [10])?
Answer: Active

Question: What about the inhibition (Plasmodium falciparum [11]) of the same compound?
Answer: Active

Question: What about the inhibition (Plasmodium falciparum [12]) of the same compound?
Answer: Active

Question: And the Activity (Plasmodium falciparum [13])?
Answer: 3.53

Question: What about the Activity (Plasmodium falciparum [14]) of the same compound?
Answer: 0.37

Question: What about the Activity (Plasmodium falciparum [15]) of the same compound?
Answer: 0.11

Question: And the Activity (Plasmodium falciparum [16])?
Answer: 4.4

Question: And the Activity (Plasmodium falciparum [17])?
Answer: 1.06

Question: What about the Activity (Plasmodium falciparum [18]) of the same compound?
Answer: 0.47

Question: And the Activity (Plasmodium falciparum [19])?
Answer: 2.06

Question: And the Activity (Plasmodium falciparum [20])?
Answer: 0.81

Question: And the Activity (Plasmodium falciparum [21])?
Answer: 0.47

Question: And the Activity (Plasmodium falciparum [22])?
Answer: 2.01

Question: And the Activity (Plasmodium falciparum [23])?
Answer: 1.06

Question: What about the Activity (Plasmodium falciparum [24]) of the same compound?
Answer: 1.51

Question: And the Activity (Plasmodium falciparum [25])?
Answer: 1.05

Question: And the Activity (Plasmodium falciparum [26])?
Answer: 1.96

Question: What about the Activity (Plasmodium falciparum [27]) of the same compound?
Answer: 0.51

Question: And the Activity (Plasmodium falciparum [28])?
Answer: 0.17

Question: And the Activity (Plasmodium falciparum [29])?
Answer: 2.52

Question: What about the Activity (Plasmodium falciparum [30]) of the same compound?
Answer: 0.7

Question: Which EC50 (Plasmodium falciparum [1]) does the source give for COc1ccc(CO[C@@H]([C@H](COCc2ccccc2)N=[N+]=[N-])[C@H](OCc2ccc(OC)cc2)c2cnc(N(C)C)nc2)cc1 here?
Answer: 1420 nM

Question: With COc1ccc(CO[C@H]([C@H](COCc2ccccc2)N=[N+]=[N-])[C@H](OCc2ccc(OC)cc2)c2cnc(N(C)C)nc2)cc1 as the compound, how does the EC50 (Plasmodium falciparum [1]) read?
Answer: 1200 nM

Question: COc1ccc(CO[C@H]([C@H](OCc2ccc(OC)cc2)c2cnn(C)c2)[C@@H](COC(c2ccccc2)(c2ccccc2)c2ccccc2)OS(C)(=O)=O)cc1 was tested. Which EC50 (Plasmodium falciparum [1]) did it give?
Answer: 158 nM

Question: For COc1ccc(CO[C@H]([C@H](O)COC(c2ccccc2)(c2ccccc2)c2ccccc2)[C@H](OCc2ccc(OC)cc2)c2cnc(N(C)C)nc2)cc1, which EC50 (Plasmodium falciparum [1]) is on record?
Answer: 559 nM

From ChEMBL document CHEMBL3352416, “Discovery of carbohybrid-based 2-aminopyrimidine analogues as a new class of rapid-acting antimalarial agents using image-based cytological profiling assay” (J Med Chem, 2014)
